Rad51 HR inh: Rad51 (human) homologous recombination inhibition; Q06609; hRad51 DNA strand exchange, fluorescence dequenching; 0.085% of 200,000 active; inhibition, % at 10 µM; AID 1385;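 active = inhibition above 40% at the single screening dose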;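 also: 0% = DMSO control wells and 100% = blanks with heterologous ssDNA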
Target sequence (Q06609 whole entry, looked up): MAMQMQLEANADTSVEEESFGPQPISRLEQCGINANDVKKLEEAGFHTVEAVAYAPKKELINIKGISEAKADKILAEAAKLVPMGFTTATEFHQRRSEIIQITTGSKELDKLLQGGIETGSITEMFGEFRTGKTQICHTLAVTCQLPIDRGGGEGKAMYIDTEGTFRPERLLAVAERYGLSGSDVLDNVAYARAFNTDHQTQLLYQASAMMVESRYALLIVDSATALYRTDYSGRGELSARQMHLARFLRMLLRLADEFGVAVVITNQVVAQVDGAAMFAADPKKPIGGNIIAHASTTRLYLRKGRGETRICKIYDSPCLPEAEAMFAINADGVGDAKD
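Material: Human Rad51 nucleoprotein filaments preassembled on unlabelled ssDNA | Also added: Labelled 47-mer dsDNA for strand exchange | Dosing: Single dose, 10 µM final compound | Schedule: 30-min compound preincubation and 15-min exchange, both room temperature | Technique: Fluorescence dequenching at 485/520 nm | Measure: Percent inhibition relative to plate controls and blanks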
WT yeast gro inh: growth inhibition of WT yeast, mitochondrial fusion screen | mitochondrial fusion phenotypic screen, WT strain | inhibition, % at 10 µM | 2.1% of 190,000 active | AID 1362; in the data active = inhibition above about 58%; tested in S. cerevisiae
PMI act hi M6P: increases human PMI activity with near-saturating mannose 6-phosphate | P34949 | coupled PMI enzyme assay, resazurin fluorescence, 20 min; active compounds read high; 1 = untreated enzyme, 0 = substrate-free blank | activation factor at 20 µM | 0.34% of 190,000 active | AID 1216;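 active = activation factor of 2 or more at 20 µM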
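test system = human PMI in coupled enzyme assay | medium = HEPES-buffered pH 7.4 with magnesium and detergent | also added = 1.0 mM mannose-6-phosphate substrate with 0.22 mM NADP+ | compound = 20 µM single dose | times = 20 min incubation at room temperature | measured by = resorufin fluorescence (Ex 544/Em 590 nm) from resazurin via diaphorase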
m-calpain inh: calpain II (pig) inhibition; purified calpain II, fluorogenic peptide substrate, 30 min; inhibition, % at 16 µM; 0.37% of 220,000 active;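 active = inhibition above about 50%, limit read from the data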
Lmaj promast: inhibitors of Leishmania major promastigote growth | Leishmania major promastigotes, resazurin fluorescence viability | inhibition, % at 10 µM | 9% of 200,000 active; in the data active = inhibition above about 50%;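 also: promastigotes grown with compound for 44 hours at 28 °C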
PMI act: increases human mannose-6-phosphate isomerase activity; purified human PMI, coupled resazurin fluorescence, 20 min; active compounds read high; 1 = vehicle control, 0 substrate-free wells; activation factor at 20 µM; 0.005% of 190,000 active; AID 1214;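 active = activation factor of 2 or more at 20 µM, relative to plate controls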
Active calls of the source: *; i = inactive; · = no result shown. Most compounds without a hit are left out; they make up all but 9.8% or so of the library.

SMILES	Rad51 HR inh	WT yeast gro inh	PMI act hi M6P	m-calpain inh	Lmaj promast	PMI act
Cc1ccc(NC(=O)c2nc[nH]c2C(=O)Nc2ccc(C)cc2)cc1	7	13	1.1	-49	-5	1.1
COc1ccc(Oc2ccc(/C=N/NC(=O)c3cccnc3)cc2[N+](=O)[O-])cc1	9	-18	1.1	-7	-6	1
Cc1cc(C(=O)CCC(=O)N2CCN(S(=O)(=O)c3cccs3)CC2)c(C)s1	·	0	0.9	-1	88*	0.9
O=C(O)C1CCC(N2C(=O)C3C4CCC(C4)C3C2=O)CC1 (stereo not drawn)	·	2	0.9	1	-3	0.9
N#CC1=C(N)N(c2ncn[nH]2)C2=C(C(=O)CCC2)C1c1ccccc1 (stereo not drawn)	3	-23	0.8	-19	-7	0.9
O=C(NC(=S)Nc1ccc(CN2CCOCC2)cc1)c1ccc(-c2cccc(Cl)c2)o1	-3	·	·	-44	·	·
CC(=O)C1=C(O)C(=O)N(C)C1c1ccccc1[N+](=O)[O-] (stereo not drawn)	-17	·	·	-10	·	·
O=C(Nc1cccc(-c2cn3cccnc3n2)c1)c1ccco1	-1	-11	1.1	i	100*	0.9
COC(=O)CCC/C=C1\SC[C@@H](NC(=O)c2ccccc2)C1NC(C)=O (stereo partly drawn)	·	-2	1	-11	-4	1.1
Cc1nc(N2CCCCC2)c2c(C)c(C(=O)Nc3cccc(C(F)(F)F)c3)sc2n1	1	70*	1	-106	62*	0.9
COc1cc2c(C(=O)N3CCOCC3)c(CSc3ccccc3)n(C)c2cc1Br	1	60*	0.8	11	47	0.8
CCCOC(=O)C(=O)NNc1ccccc1	5	58	2.9*	14	29	1.9
Cc1ccccc1N1CCN(Cc2nc(Cc3ccccc3)no2)CC1	-5	47	0.9	3	0	0.9
Nc1ccc(N2CCCCC2)c(S(=O)(=O)Nc2ccccc2Cl)c1	20	·	·	1	·	·
O=S(=O)(c1ccccc1)c1nc(-c2ccco2)oc1NCCN1CCOCC1	-5	6	1.3	2	13	1.2
CCOc1ncccc1C(=O)OCC(=O)Nc1cccc(S(N)(=O)=O)c1	-9	1	1.1	-8	-5	1
O=S1(=O)C=C(Sc2nc3cc(Cl)ccc3o2)c2ccccc21	-9	-1	1	-20	80*	1
CCNc1ccc(Br)cc(C(=O)/C=C/c2c(Cl)cccc2Cl)c1=O	-47	11	1.2	-86	100*	1.1
O=C(CCn1cnnn1)Nc1cccc(F)c1	5	-7	1	-34	-4	1.1
O=C(CCN1CCOCC1)c1ccccc1	14	20	1	14	95*	1
CCN(c1ccccc1)S(=O)(=O)c1ccc(NC(=S)NC(=O)c2cccs2)cc1	-4	9	0.9	-7	85*	0.8
N/C(Cc1ccc(Cl)cc1)=N\OC(=O)C1CCCCC1	5	-8	1.1	9	73*	1.1
O=C(CS(=O)(=O)Cc1ccccc1)Nc1ccc(S(=O)(=O)N2CCCCCC2)cc1	-1	-3	1	7	52*	0.9
COc1ccc(-c2ccc(=O)n(CC(=O)N3CCN(c4ccccc4OC)CC3)n2)cc1	·	14	·	·	92*	·
COc1ccc(NS(=O)(=O)c2ccc3nc(COc4ccc5ccccc5c4)[nH]c3c2)cc1	7	-11	1	-80	27	1
SMILES	Rad51 HR inh	WT yeast gro inh	PMI act hi M6P	m-calpain inh	Lmaj promast	PMI act
CC(C)(C)c1ccc(C2C3=C(CCCC3=O)NC3=C2C(=O)c2ccccc23)cc1 (stereo not drawn)	5	3	0.9	-13	88*	0.9
O=[N+]([O-])c1cccc(/C=C/c2nc3ccc([N+](=O)[O-])cc3[nH]2)c1	8	11	1	-100	55*	1
Cc1nc2c(=O)[nH]c3ccccc3c2o1	-7	-8	0.9	-18	2	0.8
O=C(Nc1cccc(-c2cn3cccnc3n2)c1)c1cccs1	-6	-9	0.9	-125	98*	0.9
O=C(Nc1nccs1)c1ccc(S(=O)(=O)N2CCOCC2)cc1	-4	-13	1.1	2	4	1
CCS(=O)(=O)N1CCN(c2ccc(C(=O)NC3C4CC5CC(C4)CC3C5)cc2[N+](=O)[O-])CC1 (stereo not drawn)	-1	-4	0.8	12	52*	0.9
CCN(CC)S(=O)(=O)c1ccc(N2CCCC2)c(NS(=O)(=O)c2ccc([N+](=O)[O-])cc2)c1	4	3	1.1	-13	0	0.9
COc1ccc(S(=O)(=O)N(C)C)cc1NC(=O)CSc1nncs1	4	-17	1	-26	9	1
CCNc1ccc(Br)cc(C(=O)/C=C/c2ccc3c(c2)OCO3)c1=O	-8	28	1	-123	33	0.8
N#CC1(Cc2ccc([N+](=O)[O-])cc2)c2ccccc2C=CN1C(=O)c1ccccc1 (stereo not drawn)	-5	18	0.8	-9	51*	0.8
COC(=O)c1ccc2c(c1O)C(=O)c1ccccc1C2=O	-12	66*	1.2	-57	84*	1
CN1/C(=C/C2CC(=O)N(c3cccc4ccccc34)C2=O)C(C)(C)c2ccccc21 (stereo not drawn)	5	-1	1.9	-74	1	1.6
NC(N)=N/N=C/c1ccc(Br)cc1	·	8	1	24	100*	1
O=C(COc1ccc(S(=O)(=O)NC2CCCCC2)cc1Cl)N1CCN(c2ccccc2)CC1	-3	23	0.9	-35	98*	0.9
CCNC(=S)N(Cc1cc2cc(C)cc(C)c2[nH]c1=O)C1CCCC1	3	-7	1	0	99*	0.9
Cc1cc(C)n(-c2ccc(C(=O)OCC(=O)Nc3ccc(S(=O)(=O)N4CCCCC4)cc3)cc2)n1	5	10	0.9	-93	84*	1
CCOc1cccc(C(=O)NC(=S)Nc2cccnc2)c1	2	10	0.9	9	-10	0.8
CCOc1cc(CN2CCCC(C(=O)c3cccc(C(F)(F)F)c3)C2)ccc1O (stereo not drawn)	6	-9	0.8	-6	54*	1
Cc1c2ccccc2nc2c(F)c(NCCO)c(F)c(F)c12	-14	2	0.7	-51	46	1
COc1ccc(Nc2nc(Cl)nc(N3CCN(c4ccc(OC)cc4)CC3)n2)cc1	2	9	0.9	-24	53*	0.8
COc1ccc(Cl)cc1NC(=O)CNc1ccccc1CN(C)C1CCCCC1	-32	30	0.9	13	96*	0.8
COC(=O)C(C(=O)OC)C(C[N+](=O)[O-])c1ccc(OC)c(OC)c1 (stereo not drawn)	-11	-7	1	-26	100*	1
